Assay results published in ChEMBL document CHEMBL1132963, “Structure-based design of potent, amidine-derived inhibitors of factor Xa: evaluation of selectivity, anticoagulant activity, and antithrombotic activity” (2000).
One block for each molecule: values may come before it.

How the values were obtained:
[1] = biological target: Coagulation factor X (Homo sapiens) (UniProt P00742); assay: Apparent association constant against human Coagulation factor X.
How it was run: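 Human fXa at 3.2 nM final in Tris/NaCl buffer pH 7.4 with HSA; inhibitor added from MeOH in triplicate at four to eight concentrations, then chromogenic substrate (0.3 mM stock) to start hydrolysis, read at 405 nm. Free and bound enzyme taken from on-plate standard curves; apparent Kass = [Eb]/[Ef][Io − Ib] from concentrations giving 20–80% inhibition. At least 3 separate experiments averaged.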

[2] = biological target: Prothrombin (Homo sapiens) (UniProt P00734); assay: Tested for inhibition of thrombin.
How it was run: (§1)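 Apparent association constant from inhibition of chromogenic substrate hydrolysis read at 405 nm, using a single substrate concentration suited to each protease. Inhibitor dilutions done in triplicate at four to eight concentrations; Kass computed from free and bound enzyme at 20–80% inhibition. Mean of at least 3 separate experiments.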

[3] = Selectivity as the ratio of Kass value towards fXa to that of UK.
How it was run: (§2)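 Ratio of fXa Kass to Kass for the second protease. Each Kass is an apparent association constant from chromogenic substrate hydrolysis kinetics at 405 nm, run at one substrate concentration per protease, in triplicate at four to eight inhibitor concentrations. Each value is the mean of at least 3 separate experiments.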

[4] = biological target: Thrombin and coagulation factor X (Homo sapiens) (UniProt P00734+P00742); assay: Selectivity as the ratio of Kass value towards fXa to that of thrombin.; type: protein assay; how it was run: as §2
[5] = biological target: Vitamin K-dependent protein C (Homo sapiens) (UniProt P04070); assay: Tested for inhibition of activated protein C; how it was run: as §1
Trypsin II (Bos taurus) = biological target: T1, Trypsin II (Bos taurus) (UniProt Q29463); assay: Tested for inhibition of trypsin; how it was run: as §1
T1 sequence (whole entry): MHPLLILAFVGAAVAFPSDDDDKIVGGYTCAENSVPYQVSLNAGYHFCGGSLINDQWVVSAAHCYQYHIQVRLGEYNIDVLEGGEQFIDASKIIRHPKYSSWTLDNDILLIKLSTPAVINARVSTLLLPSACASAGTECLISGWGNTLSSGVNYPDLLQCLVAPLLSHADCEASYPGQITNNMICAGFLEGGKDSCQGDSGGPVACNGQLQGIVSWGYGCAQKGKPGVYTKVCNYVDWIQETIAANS

[6] = biological target: Tissue-type plasminogen activator (Homo sapiens) (UniProt P00750); assay: Tested for inhibition of Tissue type plasminogen activator; how it was run: as §1
[7] = biological target: Urokinase-type plasminogen activator (Homo sapiens) (UniProt P00749); assay: Tested for inhibition of Urokinase-type plasminogen activator; how it was run: as §1
[8] = tested on: Plasminogen and coagulation factor X (Homo sapiens); assay: Selectivity as the ratio of Kass value towards fXa to that of plasmin.
[9] = Selectivity as the ratio of Kass value towards fXa to that of trypsin.; how it was run: as §2
[10] = Compound required to double the time to clot formation in reconstituted human plasma, using activated partial thromboplastin time (APTT); type: functional
How it was run: (§3)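 Reconstituted human plasma; clotting by activated partial thromboplastin time or prothrombin time. Value is the inhibitor concentration that doubles clotting time.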

[11] = biological target: Plasminogen (Homo sapiens) (UniProt P00747); assay: Tested for inhibition of plasmin
[12] = Selectivity as the ratio of Kass value towards fXa to that of tissue plasminogen activator.; how it was run: as §2
[13] = biological target: Coagulation factor X (Homo sapiens) (UniProt P00742); assay: Selectivity as the ratio of Kass value towards fXa to that of aPC.; how it was run: as §2
Homo sapiens = species: Homo sapiens; assay: Compound required to double the time to clot formation in reconstituted human plasma, using the prothromboplastin time (PT); type: functional; how it was run: as §3

Coagulation factor X (Homo sapiens), sequence (P00742 41-179 limits assumed): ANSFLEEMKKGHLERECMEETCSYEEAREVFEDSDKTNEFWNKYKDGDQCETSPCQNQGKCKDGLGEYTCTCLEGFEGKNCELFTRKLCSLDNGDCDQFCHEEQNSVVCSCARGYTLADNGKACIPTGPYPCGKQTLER
Coagulation factor X (Homo sapiens), sequence (P00742 235-488 limits assumed): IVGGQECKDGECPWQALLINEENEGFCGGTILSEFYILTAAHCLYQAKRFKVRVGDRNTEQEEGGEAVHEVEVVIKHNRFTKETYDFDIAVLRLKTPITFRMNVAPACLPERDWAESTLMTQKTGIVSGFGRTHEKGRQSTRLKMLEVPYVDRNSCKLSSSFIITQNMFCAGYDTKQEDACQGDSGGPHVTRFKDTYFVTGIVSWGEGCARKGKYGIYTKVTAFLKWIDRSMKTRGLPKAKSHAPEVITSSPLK
Thrombin and coagulation factor X (Homo sapiens), sequence (P00742 whole entry, looked up, other chains not shown): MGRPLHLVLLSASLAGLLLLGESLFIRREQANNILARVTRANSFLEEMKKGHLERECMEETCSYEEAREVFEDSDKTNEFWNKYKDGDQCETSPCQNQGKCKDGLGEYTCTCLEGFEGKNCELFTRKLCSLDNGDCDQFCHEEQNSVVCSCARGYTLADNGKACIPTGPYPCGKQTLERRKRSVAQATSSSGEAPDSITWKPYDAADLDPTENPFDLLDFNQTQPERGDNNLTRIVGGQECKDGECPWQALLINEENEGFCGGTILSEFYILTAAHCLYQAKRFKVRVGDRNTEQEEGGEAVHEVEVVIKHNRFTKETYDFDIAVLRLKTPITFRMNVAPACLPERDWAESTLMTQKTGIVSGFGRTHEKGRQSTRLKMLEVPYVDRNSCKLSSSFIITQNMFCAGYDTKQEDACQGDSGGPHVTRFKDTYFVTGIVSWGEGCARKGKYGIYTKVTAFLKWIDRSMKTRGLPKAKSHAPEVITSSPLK
Plasminogen (Homo sapiens), sequence (P00747 whole entry, looked up): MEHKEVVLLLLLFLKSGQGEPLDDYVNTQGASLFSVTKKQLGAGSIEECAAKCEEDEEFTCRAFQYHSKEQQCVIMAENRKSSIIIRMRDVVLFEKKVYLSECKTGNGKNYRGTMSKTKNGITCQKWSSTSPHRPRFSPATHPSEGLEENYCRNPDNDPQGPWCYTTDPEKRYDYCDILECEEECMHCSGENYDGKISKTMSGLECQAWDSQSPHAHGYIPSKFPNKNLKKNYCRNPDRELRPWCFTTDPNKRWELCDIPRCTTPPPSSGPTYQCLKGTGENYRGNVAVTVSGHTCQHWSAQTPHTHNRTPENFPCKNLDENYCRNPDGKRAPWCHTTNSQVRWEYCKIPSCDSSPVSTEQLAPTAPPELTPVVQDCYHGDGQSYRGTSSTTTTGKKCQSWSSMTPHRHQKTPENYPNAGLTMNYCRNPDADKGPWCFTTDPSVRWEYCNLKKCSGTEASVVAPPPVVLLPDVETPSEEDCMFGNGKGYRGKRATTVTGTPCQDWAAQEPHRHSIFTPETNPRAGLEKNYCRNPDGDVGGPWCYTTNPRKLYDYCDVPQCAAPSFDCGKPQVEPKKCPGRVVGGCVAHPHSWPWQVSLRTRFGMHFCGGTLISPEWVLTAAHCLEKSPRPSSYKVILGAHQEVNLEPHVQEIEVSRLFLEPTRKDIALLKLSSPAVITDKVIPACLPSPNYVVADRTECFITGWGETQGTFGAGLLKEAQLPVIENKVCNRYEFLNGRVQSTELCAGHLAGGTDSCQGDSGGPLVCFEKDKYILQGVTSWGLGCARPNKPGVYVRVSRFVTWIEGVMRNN
Vitamin K-dependent protein C (Homo sapiens), sequence (P04070 43-197 limits assumed): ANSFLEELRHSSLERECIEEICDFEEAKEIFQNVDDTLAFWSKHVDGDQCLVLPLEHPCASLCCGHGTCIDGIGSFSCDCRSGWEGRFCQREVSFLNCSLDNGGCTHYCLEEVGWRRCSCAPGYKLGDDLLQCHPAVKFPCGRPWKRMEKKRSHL
Vitamin K-dependent protein C (Homo sapiens), sequence (P04070 212-461 limits assumed): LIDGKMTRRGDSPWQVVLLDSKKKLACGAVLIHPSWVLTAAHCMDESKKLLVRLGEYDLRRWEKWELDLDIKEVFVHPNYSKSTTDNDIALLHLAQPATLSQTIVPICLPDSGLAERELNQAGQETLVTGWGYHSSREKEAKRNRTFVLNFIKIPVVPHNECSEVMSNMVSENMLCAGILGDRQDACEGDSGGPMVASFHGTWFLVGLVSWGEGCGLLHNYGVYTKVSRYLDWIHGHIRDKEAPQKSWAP
Tissue-type plasminogen activator (Homo sapiens), sequence (P00750 36-562 limits assumed): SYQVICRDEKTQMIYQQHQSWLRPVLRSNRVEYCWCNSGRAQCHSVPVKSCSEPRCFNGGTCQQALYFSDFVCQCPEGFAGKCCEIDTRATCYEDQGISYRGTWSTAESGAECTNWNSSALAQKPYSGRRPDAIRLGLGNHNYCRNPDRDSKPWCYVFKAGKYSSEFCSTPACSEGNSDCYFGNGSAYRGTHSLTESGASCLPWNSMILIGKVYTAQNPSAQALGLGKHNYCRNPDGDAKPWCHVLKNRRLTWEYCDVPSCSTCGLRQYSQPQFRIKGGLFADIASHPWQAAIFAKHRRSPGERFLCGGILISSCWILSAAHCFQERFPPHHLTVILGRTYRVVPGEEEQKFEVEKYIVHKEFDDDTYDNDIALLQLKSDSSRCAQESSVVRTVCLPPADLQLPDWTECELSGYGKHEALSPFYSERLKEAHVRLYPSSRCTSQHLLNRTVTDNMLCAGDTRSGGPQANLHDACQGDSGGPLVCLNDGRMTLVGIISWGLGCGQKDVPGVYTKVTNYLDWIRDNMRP

SMILES: COc1ccc(C(=O)Nc2ccc(C(=N)N)cc2NC(=O)c2ccc(OC)cc2)cc1
- K ass [1]: 270000 l M-1

SMILES: COc1ccc(C(=O)Nc2ccccc2NC(=O)C2CCCN(C(=N)N)C2)cc1 (stereo not drawn)
- K ass [1]: 1e+06 l M-1

SMILES: COc1ccc(C(=O)Nc2ccccc2NC(=O)c2cccc(C(=N)N)c2)cc1
- K ass [2]: 270000 l M-1
- Ratio [3]: 15000
- Ratio [4]: 56
- K ass [5]: 15000 l M-1
- K ass (Trypsin II (Bos taurus)): 600000 l M-1
- K ass [1]: 1.4e+07 l M-1
- K ass [6]: 20000 l M-1
- K ass [7]: 1000 l M-1
- Ratio [8]: 750
- Ratio [9]: 25
- Activity [10]: 2 µM
- K ass [11]: 20000 l M-1
- Ratio [12]: 750
- Ratio [13]: 1000
- Activity (Homo sapiens): 1.5 µM

SMILES: CC(C)(C)c1ccc(C(=O)Nc2ccsc2C(=O)Nc2cccc(C(=N)N)c2)cc1
- K ass [1]: 1.2e+07 l M-1

SMILES: CC(C)(C)c1ccc(C(=O)Nc2ccccc2NC(=O)c2cccc(C(=N)N)c2)cc1
- K ass [2]: 3e+06 l M-1
- Ratio [3]: > 250000
- Ratio [4]: 83
- K ass [5]: 2000 l M-1
- K ass (Trypsin II (Bos taurus)): 340000 l M-1
- K ass [1]: 2.5e+08 l M-1
- K ass [6]: 11000 l M-1
- Ratio [8]: 42000
- Ratio [9]: 740
- Activity [10]: 0.67 µM
- K ass [11]: 6000 l M-1
- Ratio [12]: 23000
- Ratio [13]: 13000
- Activity (Homo sapiens): 0.96 µM

SMILES: COc1ccc(NC(=O)c2ccccc2NC(=O)c2cccc(C(=N)N)c2)cc1
- K ass [1]: 1.7e+06 l M-1

SMILES: CC(C)(C)c1ccc(C(=O)Nc2ccccc2NC(=O)C2CCCN(C(=N)N)C2)cc1 (stereo not drawn)
- K ass [1]: 1.2e+07 l M-1

SMILES: CC(C)(C)c1ccc(C(=O)Nc2ccccc2C(=O)Nc2cccc(C(=N)N)c2)cc1
- K ass [1]: 3.5e+06 l M-1

SMILES: COc1ccc(C(=O)Nc2ccccc2NC(=O)c2ccc(C(=N)N)cc2)cc1
- K ass [1]: 5.7e+06 l M-1

Now from value to molecule, other results behind:

- K ass [2]: 650000 l M-1
- Ratio [3]: 470000
- Ratio [4]: 720
- K ass [5]: 13000 l M-1
- K ass (Trypsin II (Bos taurus)): 1.2e+07 l M-1
- K ass [6]: 4000 l M-1
- K ass [7]: 1000 l M-1
- Ratio [8]: 6400
- Ratio [9]: 390
- K ass [11]: 73000 l M-1
- Ratio [12]: 120000
- Ratio [13]: 36000
SMILES: CC(C)(C)c1ccc(C(=O)Nc2cc(C(=O)O)ccc2NC(=O)c2cccc(C(=N)N)c2)cc1
- Activity [10]: 0.72 µM
- Activity (Homo sapiens): 0.83 µM

- K ass [1]: 1.6e+08 l M-1
SMILES: CCOC(=O)COc1ccc(NC(=O)c2cccc(C(=N)N)c2)c(NC(=O)c2ccc(C(C)C)cc2)c1

- K ass [2]: 800000 l M-1
- Ratio [3]: 340000
- Ratio [4]: 430
- K ass [5]: 14000 l M-1
- K ass (Trypsin II (Bos taurus)): 2.5e+06 l M-1
- K ass [1]: 3.4e+08 l M-1
- K ass [6]: 7000 l M-1
- K ass [7]: 1000 l M-1
- Ratio [8]: 8700
- Ratio [9]: 140
- K ass [11]: 39000 l M-1
- Ratio [12]: 49000
- Ratio [13]: 24000
SMILES: CC(C)c1ccc(C(=O)Nc2cc(OCC(=O)O)ccc2NC(=O)c2cccc(C(=N)N)c2)cc1

- K ass [1]: 2.3e+08 l M-1
SMILES: CC(C)c1ccc(C(=O)Nc2cc(O)ccc2NC(=O)c2cccc(C(=N)N)c2)cc1

- K ass [1]: 5.4e+07 l M-1
SMILES: CC(C)(C)c1ccc(C(=O)Nc2ccc(C(=O)O)cc2NC(=O)c2cccc(C(=N)N)c2)cc1

- K ass [1]: 1.8e+08 l M-1
SMILES: CC(C)c1ccc(C(=O)Nc2ccccc2NC(=O)c2cccc(C(=N)N)c2)cc1

- K ass [1]: 2.9e+07 l M-1
SMILES: CCOc1ccc(C(=O)Nc2ccccc2NC(=O)c2cccc(C(=N)N)c2)cc1
